# Published values pooled from the literature.
# Each line is one published result; the experiments were not run side by side.
# MAP2K6: Dual specificity mitogen-activated protein kinase kinase 6 (MAP2K6, Homo sapiens, UniProt P52564)
SMILES,target,observed,action,technique,concentration,quantity,value
Cc1ccc(NC(=O)c2ccc(CN3CCN(C)CC3)cc2)cc1Nc1nc(-c2cccnc2)cs1,MAP2K6,cell-free assay,,,0.5 µM,remaining signal,96.5%
CCCCN(CCCC)C(=O)CN1C[C@@H](c2cc(OC)c3c(c2)OCO3)[C@H](C(=O)O)[C@H]1CC(C)(C)CCC,MAP2K6,cell-free assay,,competition with immobilised ligand,1 µM,remaining binding,90.8%
CN(C)C1CCN(CC#Cc2nn(C3CCCC3)c3nc(NCc4ccccc4)ncc23)C1 (centres unmarked),MAP2K6,enzyme activity,inhibitor,FRET,0.1 µM,inhibition,0%
CCN1CCC2(CC1)NC(=O)c1c(c3ccc(Cl)c(Cl)c3n1C)C2C#N (racemic),MAP2K6,thermal stability,,DSF,10 µM,ΔTm,0 °C
O=C(Nc1cnn(-c2csc(C(=O)NC3COC3)c2)c1)Nc1c(F)cccc1Cl,MAP2K6,enzyme activity,inhibitor,,5 µM,remaining activity,94.4%
CCC(=N\O)/C(C)=C/c1ccc(F)cc1,MAP2K6,cell-free assay,,competition with immobilised ligand,1 µM,remaining binding,98%
CCCOc1ccc(OC)c(F)c1C(=O)c1ccc(C(=O)N[C@@H]2CNC[C@H]2NC(=O)c2ccc3[nH]ncc3c2)cc1,MAP2K6,enzyme activity,inhibitor,,10 µM,remaining activity,103%
C[C@@H]1CN(c2cc(-c3nn(C)c4ccc(OC5(C)CC5)cc34)ncn2)C[C@H](C)O1,MAP2K6,cell-free assay,,competition with immobilised ligand,1 µM,remaining binding,89%
Cn1c2c(c3ccc(Cl)c(Cl)c31)C(C#N)C1(CCOCC1)NC2=O (centres unmarked),MAP2K6,thermal stability,,DSF,10 µM,ΔTm,0 °C
CC(C)(C)c1nc2c(s1)c1nc(N)ncc1c1ccc(NS(=O)(=O)c3c(F)cccc3F)c(F)c12,"Dual specificity mitogen-activated protein kinase kinase 6 (MAP2K6, Homo sapiens, UniProt P52564, S207D/T211D)",enzyme activity,inhibitor,radiometric,1 µM,remaining activity,70%
Cn1cc(Cl)c2c(Oc3c(F)cc(Nc4cc(Cl)nc(N)n4)cc3F)ccnc21,MAP2K6,cell-free assay,,competition with immobilised ligand,0.1 µM,remaining binding,100%
Cc1cnc(NC2CCOCC2)nc1-n1cnc(C(=O)NC(CN)c2cc(F)cc(Cl)c2)c1 (centres unmarked),MAP2K6,enzyme activity,inhibitor,radiometric,1 µM,remaining activity,96%
C[S+]([O-])c1ccc(-c2nc(-c3ccncc3)c(-c3ccc(F)cc3)[nH]2)cc1 (centres unmarked),MAP2K6,cell-free assay,,,0.5 µM,remaining signal,102%
COc1cc(Cl)c(C(=O)N[C@@H](CN[C@H]2CC[C@@H](N)CC2)Cc2ccc(C#N)cc2)cc1-c1ccc(CN[C@H](C)c2ccc(C)cc2)o1,MAP2K6,enzyme activity,inhibitor,,1 µM,remaining activity,88%
Cn1c2c(c3ccc(Cl)c(Cl)c31)C(C#N)C(C)(C)NC2=O (centres unmarked),MAP2K6,thermal stability,,DSF,10 µM,ΔTm,0.2 °C
CC(C)(O)c1cncc(-c2nc3ccc(F)cc3n2C2CC2)c1,MAP2K6,cell-free assay,,competition with immobilised ligand,1 µM,remaining binding,100%
FC(F)c1nc2ccccc2n1-c1nc(N2CCOCC2)nc(N2CCOCC2)n1,MAP2K6,enzyme activity,inhibitor,,10 µM,remaining activity,83%
CO[C@@H](C)c1c(Nc2ccc([C@H](N(C)C(=O)C3CCS(=O)(=O)CC3)C(F)(F)F)cc2)cnc2cc(Cl)nn12,MAP2K6,cell-free assay,,competition with immobilised ligand,1 µM,remaining binding,91%
N#CCCc1ccc2c(c1)-c1[nH]c3ccc([N+](=O)[O-])cc3c1CC(=O)N2,MAP2K6,cell-free assay,,,0.5 µM,remaining signal,97.2%
COc1cc2ncnc(Nc3ccc(Oc4ccccc4)c(C)c3C)c2cc1OC,MAP2K6,enzyme activity,inhibitor,,1 µM,inhibition,2%
CNCc1ccc(-c2cc(-c3nc(-c4ccc(S(=O)(=O)C(C)C)cc4)cnc3N)on2)cc1,MAP2K6,enzyme activity,inhibitor,,2 µM,inhibition,28%
Cn1c2c(c3ccc(Cl)c(Cl)c31)C(C#N)C1(CCCC1)NC2=O (centres unmarked),MAP2K6,thermal stability,,DSF,10 µM,ΔTm,0 °C
CNC(=O)c1cc(Oc2ccc(NC(=O)Nc3ccc(Cl)c(C(F)(F)F)c3)cc2)ccn1,MAP2K6,enzyme activity,inhibitor,,10 µM,inhibition,99%
Cn1c2c(c3ccc(Cl)c(Cl)c31)C(C#N)C1(CCNCC1)NC2=O (racemic),MAP2K6,thermal stability,,DSF,10 µM,ΔTm,0.3 °C
O=C1Nc2ccc(Cl)cc2C1=Cc1cc(Cl)c(O)c(Cl)c1,MAP2K6,cell-free assay,,,0.5 µM,remaining signal,96.4%
COc1cc(Nc2cnc(C#N)c(O[C@H](C)CN(C)C)n2)ncc1-c1cnn(C)c1,MAP2K6,enzyme activity,inhibitor,radiometric,1 µM,remaining activity,71%
C[C@H](c1ccc(F)cc1)N(Cc1cccc(C(=O)O)c1)C(=O)c1cnc2ccccc2c1,MAP2K6,cell-free assay,,competition with immobilised ligand,1 µM,remaining binding,100%
Nc1ncnc2occ(-c3ccc(NC(=O)Nc4cc(C(F)(F)F)ccc4F)cc3)c12,MAP2K6,cell-free assay,inhibitor,,20 µM,remaining signal,58%
CN(C)C(=O)Cn1cc(-c2nc([C@@](C)(c3ccc(-c4cnc(N)nc4)cc3)C3CC3)no2)cn1,MAP2K6,cell-free assay,,competition with immobilised ligand,1 µM,remaining binding,100%
CN1CC(Oc2cnc(C#N)cc2-c2ccn3nc(NC(=O)C4CC4)cc3c2)C1,MAP2K6,enzyme activity,inhibitor,,1 µM,inhibition,21%
Cc1cc(NC(=O)c2cccc3cc(-c4cccc5[nH]nc(N)c45)ccc23)ccc1F,MAP2K6,enzyme activity,inhibitor,,0.1 µM,activity vs control,89%
CS(=O)(=O)CCNCc1ccc(-c2ccc3ncnc(Nc4ccc(OCc5cccc(F)c5)c(Cl)c4)c3c2)o1,MAP2K6,cell-free assay,,,0.5 µM,remaining signal,95.4%
CCN(CC)c1ccc(C2=NNC(=O)CC2C)cc1[N+](=O)[O-] (centres unmarked),MAP2K6,enzyme activity,inhibitor,,10 µM,remaining activity,97%
Cc1sc(C(=O)NC2COC2)cc1-n1cc(NC(=O)Nc2c(F)cccc2Cl)cn1,MAP2K6,enzyme activity,inhibitor,,10 µM,remaining activity,86.4%
Cc1ccc(Nc2nccc(N(C)c3ccc4c(C)n(C)nc4c3)n2)cc1S(N)(=O)=O,MAP2K6,enzyme activity,inhibitor,,0.3 µM,inhibition,-10%
